Results: ChEMBL document CHEMBL3044785, “Isolation and identification of antifungal and antialgal alkaloids from Haplophyllum sieversii” (J Agric Food Chem, 2005)
Active and inactive are the calls of the source. The rule behind the calls is not given here.

Experiments:
Planktothrix agardhii [1] = experiment: Antialgal activity against Planktothrix agardhii assessed as lowest observed effect concentration measured for 4 days; format: functional
Outline: (§1)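 Cyanobacteria (O. perornata, O. agardhii, Pseudanabaena LW397) and the green alga S. capricornutum were each maintained in continuous steady-state culture. Compound in dichloromethane was dried in quartz 96-well plates, then 200 µL culture was added. Final concentrations were 0.1, 1.0, 10.0 and 100.0 µM, in triplicate, and experiments were repeated. Plates were held at 29 °C under continuous light, and A650 was read every 24 h for 4 days. LOEC, LCIC and 96-h IC50 were taken from mean absorbance graphs.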

Planktothrix perornata [2] = experiment: Antialgal activity against Oscillatoria perornata assessed as inhibition measured for 96 hr; format: functional, organism-based; outline: as §1
Planktothrix perornata [3] = experiment: Antialgal activity against Oscillatoria perornata assessed as lowest observed effect concentration measured for 4 days; format: functional; outline: as §1
Planktothrix perornata [4] = experiment: Antialgal activity against Oscillatoria perornata assessed as lowest complete inhibition concentration measured for 4 daysos; format: functional; outline: as §1
Phomopsis obscurans [5] = experiment: Antifungal activity against Phomopsis obscurans assessed as growth inhibition at 50 uM measured at 120 hr by 96-well microtiter assay; format: functional; conditions: Paraphomopsis obscurans
Outline: (§2)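 Filamentous-fungus broth microdilution in 96 wells, adapted from NCCLS M27A, with benomyl, azoxystrobin and captan as standards. Conidia came from 7–10-day PDA cultures, were filtered and set to 1.0 × 10^6 conidia/mL by A625 standard curve. Compounds were tested at 50.0, 100.0 and 150.0 µM. Growth was read as A620 at 0, 24, 48 and 72 h, plus 120 h for Phomopsis species. Percent inhibition was pooled from two experiments.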

Botrytis cinerea = experiment: Antifungal activity against Botryotinia fuckeliana assessed as growth inhibition at 50 to 150 uM measured up to 72 hr by 96-well microtiter assay; format: functional, organism-based; outline: as §2
Colletotrichum acutatum = experiment: Antifungal activity against Colletotrichum acutatum assessed as growth inhibition at 50 to 150 uM measured up to 72 hr by 96-well microtiter assay; format: functional, organism-based; outline: as §2
[6] = tested on: Colletotrichum gloeosporioides; experiment: Antifungal activity against Colletotrichum gloeosporioides assessed as growth inhibition at 50 to 150 uM measured up to 72 hr by 96-well microtiter assay; format: functional, organism-based; outline: as §2
Diaporthe ampelina = experiment: Antifungal activity against Diaporthe ampelina assessed as growth inhibition at 50 to 150 uM measured up to 120 hr by 96-well microtiter assay; format: functional, organism-based; outline: as §2
Colletotrichum fragariae = experiment: Antifungal activity against Colletotrichum fragariae assessed as growth inhibition at 50 to 150 uM measured up to 72 hr by 96-well microtiter assay; format: functional, organism-based; outline: as §2
Phomopsis obscurans [7] = experiment: Antifungal activity against Phomopsis obscurans assessed as growth inhibition at 50 to 150 uM measured up to 120 hr by 96-well microtiter assay; format: functional, organism-based; conditions: Paraphomopsis obscurans; outline: as §2
Fusarium oxysporum = experiment: Antifungal activity against Fusarium oxysporum assessed as growth inhibition at 50 to 150 uM measured up to 72 hr by 96-well microtiter assay; format: functional, organism-based; outline: as §2
[8] = tested on: Selenastrum capricornutum; experiment: Antialgal activity against Selenastrum capricornutum assessed as inhibition measured for 96 hr; format: functional, organism-based; outline: as §1
[9] = tested on: Selenastrum capricornutum; experiment: Antialgal activity against Selenastrum capricornutum assessed as lowest complete inhibition concentration measured for 4 days; format: functional; outline: as §1
[10] = tested on: Selenastrum capricornutum; experiment: Antialgal activity against Selenastrum capricornutum assessed as lowest observed effect concentration measured for 4 days; format: functional; outline: as §1
Pseudanabaena sp. [11] = experiment: Antialgal activity against Pseudanabaena sp. LW397 assessed as inhibition measured for 96 hr; format: functional, organism-based; conditions: LW397, 96 h; outline: as §1
Pseudanabaena sp. [12] = experiment: Antialgal activity against Pseudanabaena sp. LW397 assessed as lowest complete inhibition concentration measured for 4 days; format: functional; outline: as §1
Pseudanabaena sp. [13] = experiment: Antialgal activity against Pseudanabaena sp. LW397 assessed as lowest observed effect concentration measured for 4 days; format: functional; outline: as §1
Planktothrix agardhii [14] = experiment: Antialgal activity against Planktothrix agardhii assessed as lowest complete inhibition concentration measured for 4 days; format: functional; outline: as §1
Phomopsis obscurans [15] = experiment: Antifungal activity against Phomopsis obscurans assessed as growth inhibition at 50 uM measured at 120 hr by 96-well microtiter assay; conditions: Paraphomopsis obscurans
[16] = tested on: Colletotrichum gloeosporioides; experiment: Antifungal activity against Colletotrichum gloeosporioides assessed as growth inhibition at 150 µM measured at 72 hr by 96-well microtiter assay
[17] = tested on: Colletotrichum gloeosporioides; experiment: Antifungal activity against Colletotrichum gloeosporioides assessed as growth inhibition at 150 µM measured at 48 hr by 96-well microtiter assay

`COc1ccc2[nH]c(=O)c3c(c2c1)OC(C)(C)C=C3` [HAPLAMINE] was tested, and the Activity (Planktothrix agardhii [1]) was >100 µM, the IC50 (Planktothrix perornata [2]) was 1.8 µM and the Activity (Planktothrix perornata [3]) was 1 µM. For the same molecule, the Activity (Planktothrix perornata [4]) was 10 µM, the inhibition at 50 µM (Phomopsis obscurans [5]) was > 80% and the “growth inhibition (GI)” value (Botrytis cinerea) was “Active”. For the same molecule, the “growth inhibition (GI)” value (Colletotrichum acutatum) was “Active”, the “growth inhibition (GI)” value [6] was “Active” and the “growth inhibition (GI)” value (Diaporthe ampelina) was “Active”. The “growth inhibition (GI)” value (Colletotrichum fragariae) was “Active”, the “growth inhibition (GI)” value (Phomopsis obscurans [7]) was “Active” and the “growth inhibition (GI)” value (Fusarium oxysporum) was “Active”. For the same molecule, the IC50 [8] was 15.9 µM, the Activity [9] was 100 µM and the Activity [10] was 10 µM. For the same molecule, the IC50 (Pseudanabaena sp. [11]) was 2 µM, the Activity (Pseudanabaena sp. [12]) was 100 µM and the Activity (Pseudanabaena sp. [13]) was 1 µM. The Activity (Planktothrix agardhii [14]) was >100 µM and the inhibition at 50 µM (Phomopsis obscurans [15]) was > 80%.
With `CC1(C)C=Cc2c(O)nc3ccccc3c2O1` [FLINDERSINE] the Activity (Planktothrix agardhii [1]) was >100 µM, the IC50 (Planktothrix perornata [2]) was 15.9 µM and the Activity (Planktothrix perornata [3]) was 10 µM. The Activity (Planktothrix perornata [4]) was 100 µM, the inhibition at 50 µM (Phomopsis obscurans [5]) was > 80% and the “growth inhibition (GI)” value (Colletotrichum acutatum) was “Active”. For the same molecule, the “growth inhibition (GI)” value [6] was “Active”, the “growth inhibition (GI)” value (Diaporthe ampelina) was “Active” and the “growth inhibition (GI)” value (Colletotrichum fragariae) was “Active”. The “growth inhibition (GI)” value (Phomopsis obscurans [7]) was “Active”, the “growth inhibition (GI)” value (Fusarium oxysporum) was “Active” and the IC50 [8] was 17.8 µM. The Activity [9] was 100 µM, the Activity [10] was 10 µM and the Activity (Pseudanabaena sp. [12]) was >100 µM. For the same molecule, the Activity (Pseudanabaena sp. [13]) was >100 µM, the Activity (Planktothrix agardhii [14]) was >100 µM and the inhibition at 50 µM (Phomopsis obscurans [15]) was > 80%. For the same molecule, the “inhibition (INH)” value [16] was <40% and the “inhibition (INH)” value [17] was >65%.
For `COc1c2ccoc2nc2c(OC)c(OCC3OC3(C)C)ccc12` (centres undefined) [ANHYDROEVOXINE], the inhibition at 50 µM (Phomopsis obscurans [5]) was > 80%, the “growth inhibition (GI)” value (Colletotrichum acutatum) was “Active” and the “growth inhibition (GI)” value [6] was “Active”. For the same molecule, the “growth inhibition (GI)” value (Diaporthe ampelina) was “Active”, the “growth inhibition (GI)” value (Colletotrichum fragariae) was “Active” and the “growth inhibition (GI)” value (Phomopsis obscurans [7]) was “Active”. For the same molecule, the “growth inhibition (GI)” value (Fusarium oxysporum) was “Active” and the inhibition at 50 µM (Phomopsis obscurans [15]) was > 80%.
`COc1ccc([C@H]2OC[C@H]3[C@@H]2CO[C@@H]3c2ccc(OC)c(OC)c2)cc1OC` [(+)-EUDESMIN] was tested, and the Activity (Planktothrix agardhii [1]) was >100 µM, the Activity (Planktothrix perornata [3]) was 10 µM and the Activity (Planktothrix perornata [4]) was >100 µM. The inhibition at 50 µM (Phomopsis obscurans [5]) was > 80%, the “growth inhibition (GI)” value (Colletotrichum acutatum) was “Active” and the “growth inhibition (GI)” value [6] was “Active”. For the same molecule, the “growth inhibition (GI)” value (Diaporthe ampelina) was “Active”, the “growth inhibition (GI)” value (Colletotrichum fragariae) was “Active” and the “growth inhibition (GI)” value (Phomopsis obscurans [7]) was “Active”. The “growth inhibition (GI)” value (Fusarium oxysporum) was “Active”, the Activity [9] was >100 µM and the Activity [10] was 100 µM. For the same molecule, the Activity (Pseudanabaena sp. [12]) was 100 µM, the Activity (Pseudanabaena sp. [13]) was 100 µM and the Activity (Planktothrix agardhii [14]) was >100 µM. For the same molecule, the inhibition at 50 µM (Phomopsis obscurans [15]) was > 80%.
